{"source": "ChEMBL document CHEMBL3272226", "about": "“Synthesis and dopaminergic activity of (+/-)-, (+)-, and (-)-2-dipropylamino-5-hydroxy-1,2,3,4-tetrahydronaphthalene” (1976)", "key": {"Canis familiaris [1]": {"test_system": "Canis familiaris", "test": "Dopaminergic activity in (+)-6-(dipropylamino)-5,6,7,8-tetrahydronaphthalen-1-ol-pretreated dog assessed as induction of emesis administered intramuscularly measured up to 20 hrs", "type": "functional, organism-based", "conditions": "Canis lupus familiaris", "method_in_brief": "(§1)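 Dogs, three to five per dose, given im injection of test solutions (HCl or HI salts dissolved in saline, doses as free base); minimum emetic dose determined.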"}, "Rattus norvegicus [2]": {"test_system": "Rattus norvegicus", "test": "Dopaminergic activity in (+)-6-(dipropylamino)-5,6,7,8-tetrahydronaphthalen-1-ol-pretreated sc dosed Sprague-Dawley rat assessed as induction of stereotyped behavior administered for 30 to 50 mins", "type": "functional, organism-based", "method_in_brief": "(§2)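 Sprague-Dawley male rats, three per dose, dosed sc with HCl or HI salts in saline (doses as free base); minimum dose inducing stereotyped behavior lasting 30-50 min determined.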"}, "Canis familiaris [3]": {"test_system": "Canis familiaris", "test": "Dopaminergic activity in dog assessed as induction of emesis administered intramuscularly measured up to 20 hrs", "type": "functional, Canis lupus familiaris", "conditions": "for minimal effective dose: Canis lupus familiaris, im, 20 h, read-out: MED", "method_in_brief": "as §1"}, "Rattus norvegicus [4]": {"test_system": "Rattus norvegicus", "test": "Dopaminergic activity in sc dosed Sprague-Dawley rat assessed as induction of stereotyped behavior administered for 30 to 50 mins", "type": "functional", "conditions": "for minimal effective dose: Rattus norvegicus, Sprague-Dawley, sc, read-out: MED", "method_in_brief": "as §2"}}, "note": "The source made the active and inactive calls. No cut-off for these calls is given here."}
{"smiles": "CN1CCc2cccc3c2[C@H]1Cc1ccc(O)c(O)c1-3", "values": [{"measurement": "Activity", "setting": "Canis familiaris [1]", "result": "Active"}, {"measurement": "Activity", "setting": "Rattus norvegicus [2]", "result": "Active"}]}
{"smiles": "CCCN(CCC)C1CCc2cc(O)ccc2C1", "note": "(racemic)", "values": [{"measurement": "minimal effective dose", "setting": "Canis familiaris [3]", "result": 0.036, "unit": "mg/kg"}, {"measurement": "minimal effective dose", "setting": "Rattus norvegicus [4]", "result": 13, "unit": "mg/kg"}]}
{"smiles": "CCCN(CCC)C1CCc2ccc(O)cc2C1", "note": "(racemic)", "values": [{"measurement": "minimal effective dose", "setting": "Canis familiaris [3]", "result": 0.013, "unit": "mg/kg"}, {"measurement": "minimal effective dose", "setting": "Rattus norvegicus [4]", "result": 23, "unit": "mg/kg"}]}
{"smiles": "CCCN(CCC)C1CCc2c(O)cccc2C1", "note": "(racemic) [5-OH-DPAT]", "values": [{"measurement": "MED", "setting": "Canis familiaris [3]", "result": 0.004, "unit": "mg/kg"}, {"measurement": "MED", "setting": "Rattus norvegicus [4]", "result": 0.09, "unit": "mg/kg"}]}
{"smiles": "CCCN(CCC)C1CCc2c(O)cccc2C1", "note": "(single isomer, unassigned; (+)) [5-OH-DPAT]", "values": [{"measurement": "MED", "setting": "Canis familiaris [3]", "result": ">0.08", "unit": "mg/kg"}, {"measurement": "MED", "setting": "Rattus norvegicus [4]", "result": ">1.8", "unit": "mg/kg"}]}
{"smiles": "CCCN(CCC)C1CCc2c(O)cccc2C1", "note": "(single isomer, unassigned; (-))", "values": [{"measurement": "Activity", "setting": "Canis familiaris [1]", "result": "Active"}, {"measurement": "Activity", "setting": "Rattus norvegicus [2]", "result": "Active"}]}
{"smiles": "CCCN(CCC)C1CCc2c(O)cccc2C1", "note": "(single isomer, unassigned; (-)) [5-OH-DPAT]", "values": [{"measurement": "MED", "setting": "Canis familiaris [3]", "result": 0.002, "unit": "mg/kg"}, {"measurement": "MED", "setting": "Rattus norvegicus [4]", "result": 0.05, "unit": "mg/kg"}]}
